The source of these data is ChEMBL document CHEMBL3745707 (Bioorg Med Chem, 2016).

For orientation: ΔTm means the change in melting temperature against a reference sample. The term IC50 denotes the point on the concentration scale where inhibition reaches its midpoint. As usually defined, the GI50 is the concentration that inhibits growth by half.

The target in assay [1] is T1, Serine/threonine-protein kinase PLK2 (Homo sapiens, UniProt Q9NYY3).
Target sequence in this assay (Q9NYY3 whole entry, looked up): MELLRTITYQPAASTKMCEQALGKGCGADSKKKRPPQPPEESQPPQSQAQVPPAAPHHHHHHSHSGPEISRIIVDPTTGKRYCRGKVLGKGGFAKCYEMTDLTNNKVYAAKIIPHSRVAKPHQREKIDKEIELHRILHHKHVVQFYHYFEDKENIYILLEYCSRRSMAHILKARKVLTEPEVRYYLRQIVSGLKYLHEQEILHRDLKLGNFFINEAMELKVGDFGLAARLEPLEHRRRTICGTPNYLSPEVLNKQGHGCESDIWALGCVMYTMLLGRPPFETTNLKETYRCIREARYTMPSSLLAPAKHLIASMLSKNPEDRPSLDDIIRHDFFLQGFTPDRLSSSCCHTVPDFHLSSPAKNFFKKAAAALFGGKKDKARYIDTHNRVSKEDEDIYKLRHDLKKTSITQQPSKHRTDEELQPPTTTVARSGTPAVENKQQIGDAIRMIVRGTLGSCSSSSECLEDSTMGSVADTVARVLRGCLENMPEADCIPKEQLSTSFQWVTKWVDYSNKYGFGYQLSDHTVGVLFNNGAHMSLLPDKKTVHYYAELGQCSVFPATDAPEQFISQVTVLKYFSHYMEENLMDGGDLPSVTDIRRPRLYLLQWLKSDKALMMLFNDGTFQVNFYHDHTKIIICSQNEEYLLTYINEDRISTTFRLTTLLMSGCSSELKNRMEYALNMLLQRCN
The test system of assay [2] is K562. Put plainly: cells. It counts as functional, cell-based. Particulars: Homo sapiens, K562, 72 h.
A short description of assay [3]: cells. The format is functional, cell-based. To be noted: Homo sapiens, DU-145, 72 h.
For assay [4], the target named is T1, Serine/threonine-protein kinase PLK2. The assay can be described thus: Inhibition of human recombinant PLK2 using recombinant dephosphorylated bovine alpha- casein as substrate after 30 mins by scintillation counting analysis in presence of gamma-32P-ATP.
Target sequence in this assay (Q9NYY3 whole entry): as the sequence (Q9NYY3 whole entry, looked up) above
Assay [5] deals with SK-MEL-28. Put plainly: cells. The format is functional. Particulars: Homo sapiens, SK-MEL-28, 72 h.
Assay [6] can be described thus: cells. The format is functional. Particulars: Homo sapiens, MIA PaCa-2, 72 h.
A short description of assay [7]: cells. It counts as functional. To be noted: Homo sapiens, COLO 205, 72 h.
The subject of assay [8] is NCI-H1975. The assay can be described thus: cells. To be noted: Homo sapiens, NCI-H1975, 72 h. The format is functional.
Assay [9] relates to Raji. The assay can be described thus: cells. The format is functional. Particulars: Homo sapiens, 72 h.
Assay [10] in a line: cells. It counts as functional. To be noted: Homo sapiens, Granta-519, 72 h.
Assay [11] in a line: cells. It counts as functional. To be noted: Homo sapiens, BT-474, 72 h.
Assay [12] in a line: cells. It counts as functional, U-87MG ATCC. To be noted: Homo sapiens, U-87 MG, 72 h.
A short description of assay [13]: cells. The format is functional. Particulars: Homo sapiens, SK-OV-3, 72 h.
Assay [14] deals with Tubulin (Bos taurus) (UniProt Q6B856+Q862L2+Q862F3). The assay can be described thus: Inhibition of bovine MAP rich tubulin polymerization at 10 uM measured every 2 mins for 30 mins by UV-visible spectrophotometric analysis. It counts as protein assay. The essentials: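 MAP-rich bovine tubulin at 1.5 mg/mL in 80 mM PIPES pH 6.9, 1 mM GTP, 0.5 mM EGTA, 2 mM MgCl₂. Briefly preincubated with agent or DMSO, then polymerized at 37 °C in a spectrophotometer. Absorbance recorded every 2 min for 30 min; n = 3.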

The test system of assay [15] is A549. The assay can be described thus: cells. The format is functional. Particulars: Homo sapiens, A549, 72 h.
Assay [16] has as its system MCF7. Put plainly: cells. The format is functional. To be noted: Homo sapiens, MCF7, 72 h.
The subject of assay [17] is HeLa. The assay can be described thus: cells. It counts as functional. Particulars: Homo sapiens, 72 h.
For assay [18], the system named is U2OS. Put plainly: cells. It counts as functional. To be noted: Homo sapiens, 72 h.

Structures are written as SMILES. Active and inactive are the calls of the source. No cut-off for these calls is given here.

Take `CC[C@@H]1C(=O)N(C)c2cnc(Nc3ccc(C(=O)NC4CCN(C)CC4)cc3OC)nc2N1C1CCCC1`: the ΔTm in assay [1] is 12.3 °C.

On to `Cn1c(=O)c(S(=O)(=O)c2ccc(F)cc2)cc2cnc(Nc3cccc4[nH]ccc34)nc21`, for which the concentration for half-maximal inhibition (IC50) amounted to 750 nM in assay [2], 750 nM in [3] and 6080 nM in assay [4].

Turning to `Cc1ccc(S(=O)(=O)c2cc3cnc(Nc4ccc5[nH]ccc5c4)nc3n(C)c2=O)cc1`, the half-maximal inhibitory concentration (IC50) in assay [2] and in assay [3] was 750 nM throughout.

For `Cc1cc2cc(Nc3ncc4cc(S(=O)(=O)c5ccc(F)cc5F)c(=O)n(C)c4n3)ccc2[nH]1`, the IC50 in assay [2] and in assay [3] was 750 nM throughout.

As for `Cn1c(=O)c(S(=O)(=O)c2ccc(F)cc2F)cc2cnc(Nc3ccc4c(c3)CC(=O)N4)nc21`, the figures for the IC50 in assay [2] and in [3] were 15000 nM and 100000 nM, respectively.

For `Cn1c(=O)c(S(=O)(=O)c2ccc(F)cc2F)cc2cnc(Nc3ccccn3)nc21`, the figures for the IC50 in assay [2] and in assay [3] were 35000 nM and 75000 nM, respectively.

Regarding `Cn1c(=O)c(S(=O)(=O)Cc2ccc(F)cc2)cc2cnc(Nc3ccc4[nH]ccc4c3)nc21`, the IC50 in assay [2] and in [3] was 30000 nM each time.

Turning to `Cn1c(=O)c(S(=O)(=O)c2ccc(Br)cc2)cc2cnc(Nc3ccc4[nH]ccc4c3)nc21`, the IC50 in assay [2] and in assay [3] was 5000 nM throughout.

With `Cn1ccc2cc(Nc3ncc4cc(S(=O)(=O)c5ccc(Cl)cc5Cl)c(=O)n(C)c4n3)ccc21`, the IC50 in assay [2] and in assay [3] was 750 nM in each case.

On to `COc1ccc(Nc2ncc3cc(S(=O)(=O)c4ccc(Cl)cc4)c(=O)n(C)c3n2)cc1`, for which the values for the IC50 in [2] and in assay [3] were 15000 nM and 30000 nM, respectively.

In the case of `O=c1c(S(=O)(=O)c2ccc(F)cc2F)cc2cnc(Nc3ccc4[nH]ccc4c3)nc2n1C1CC1`, the IC50 in assay [2] and in [3] was 500 nM each time.

For `Cn1c(=O)c(S(=O)(=O)c2ccc(Cl)cc2)cc2cnc(Nc3ccc4[nH]ccc4c3)nc21`, the IC50 in [2] was found to be 100 nM; in [3], 250 nM.

Turning to `Cn1c(=O)c(S(=O)(=O)c2ccccc2)cc2cnc(Nc3ccc4[nH]ccc4c3)nc21`, the IC50 was found to be 1000 nM in [2], 5000 nM in assay [3] and 1230 nM in [4].

As to `COc1ccc(S(=O)(=O)c2cc3cnc(Nc4ccc5[nH]ccc5c4)nc3n(C)c2=O)cc1`, the figures for the IC50 in assay [2], in [3] and in [4] were 300 nM, 500 nM and 350 nM, respectively.

Consider `Cn1c(=O)c(S(=O)(=O)c2ccc(Cl)cc2)cc2cnc(Nc3ccc(Cl)cc3)nc21`, for which the IC50 in assay [2] and in [3] was 15000 nM throughout.

With `Cn1c(=O)c(S(=O)(=O)c2ccc(O)cc2)cc2cnc(Nc3ccc4[nH]ccc4c3)nc21`, the GI50 in [5] was determined as 500 nM; in assay [6], 100 nM; in [7], 250 nM; in assay [8] it was 750 nM; in [9], 500 nM; in [10], 250 nM. In addition, the GI50 in assay [11] stood at 200 nM; in assay [12] it was 1000 nM; in assay [13], 750 nM; in assay [15], 750 nM; in assay [16], 500 nM; in assay [17], 750 nM. The molecule also returned a 50% growth inhibitory concentration (GI50) in [18] of 350 nM. Moreover, the half-inhibitory concentration (IC50) in [2] amounted to 100 nM; in assay [3], 250 nM; in assay [4], 470 nM. For the same molecule, the inhibition result in assay [14] was “Active”.

Take `Cc1ccc(S(=O)(=O)c2cc3cnc(Nc4ccc5cc[nH]c5c4)nc3n(C)c2=O)cc1`: the IC50 in assay [2] and in [3] was 15000 nM throughout.

Turning to `Cn1c(=O)c(S(=O)(=O)c2ccc(F)cc2N)cc2cnc(Nc3ccc4[nH]ccc4c3)nc21`, the IC50 in assay [2] was found to be 2000 nM; in [3], 3000 nM.

On to `O=c1c(S(=O)(=O)c2ccc(F)cc2F)cc2cnc(Nc3ccc4[nH]ccc4c3)nc2n1CC1CC1`, for which the IC50 in assay [2] and in assay [3] was 1000 nM in each case.

Turning to `Cn1c(=O)c(S(=O)(=O)c2ccc(F)cc2F)cc2cnc(Nc3ccncn3)nc21`, the IC50 in assay [2] was determined as 30000 nM; in assay [3] it was 50000 nM.

As to `COc1ccc(Nc2ncc3cc(S(=O)(=O)c4ccc(C)cc4)c(=O)n(C)c3n2)cc1`, the IC50 in assay [2] was found to be 75000 nM; in assay [3], 100000 nM.

`Cn1c(=O)c(S(=O)(=O)c2ccc(F)cc2F)cc2cnc(Nc3ccc4[nH]c(C(=O)O)cc4c3)nc21`: the IC50 in assay [2] and in [3] was 10000 nM throughout.

With `Cn1c(=O)c(S(=O)(=O)c2ccc(F)cc2F)cc2cnc(Nc3ccc4[nH]ncc4c3)nc21`, the IC50 in [2] came to 50000 nM; in assay [3] it was 30000 nM.

Consider `Cn1c(=O)c(S(=O)(=O)c2ccc(F)cc2)cc2cnc(Nc3ccc4occc4c3)nc21`, for which the IC50 in assay [2] and in assay [3] was 5000 nM in each case.

`Cn1c(=O)c(S(=O)(=O)c2ccccc2)cc2cnc(Nc3ccc4cc[nH]c4c3)nc21`: the IC50 in [2] and in [3] was 10000 nM each time.

Regarding `Cn1c(=O)c(S(=O)(=O)c2ccc(F)cc2)cc2cnc(Nc3ccc4[nH]cnc4c3)nc21`, the half-maximal inhibitory concentration (IC50) in [2] and in [3] was 10000 nM throughout.

As for `Cn1ccc2cc(Nc3ncc4cc(S(=O)(=O)c5ccc(F)cc5F)c(=O)n(C)c4n3)ccc21`, the IC50 in [2] and in [3] was 750 nM in each case.

On to `Cc1ccc(S(=O)(=O)c2cc3cnc(Nc4cnc5[nH]ccc5c4)nc3n(C)c2=O)cc1`, for which the values for the IC50 in assay [2] and in [3] were 15000 nM and 25000 nM, respectively.

As for `COC(=O)Cn1c(=O)c(S(=O)(=O)c2ccc(F)cc2F)cc2cnc(Nc3ccc4[nH]ccc4c3)nc21`, the IC50 was found to be 5000 nM in assay [2] and 10000 nM in assay [3].

In the case of `COc1ccc(S(=O)(=O)c2cc3cnc(Nc4cccc5[nH]ccc45)nc3n(C)c2=O)cc1`, the IC50 in [2] and in assay [3] was 5000 nM throughout.

Turning to `Cn1c(=O)c(S(=O)(=O)c2ccc(F)cc2[N+](=O)[O-])cc2cnc(Nc3ccc4[nH]ccc4c3)nc21`, the half-inhibitory concentration (IC50) in assay [2] was 900 nM; in assay [3] it was 1500 nM.

`Cn1c(=O)c(S(=O)(=O)c2ccc(F)cc2F)cc2cnc(Nc3cccc4[nH]ccc34)nc21`: the IC50 was found to be 1500 nM in assay [2] and 750 nM in assay [3].

In the case of `Cn1c(=O)c(S(=O)(=O)c2ccc(F)cc2F)cc2cnc(Nc3ccc4c(c3)C(=O)C(=O)N4)nc21`, the half-inhibitory concentration (IC50) in [2] was 30000 nM; in assay [3] it was 75000 nM.

Take `Cn1c(=O)c(C(=O)Nc2ccc(F)cc2F)cc2cnc(Nc3ccc4[nH]ccc4c3)nc21`: the IC50 in [2] and in assay [3] was 5000 nM in each case.

Turning to `CCCn1c(=O)c(S(=O)(=O)c2ccc(F)cc2F)cc2cnc(Nc3ccc4[nH]ccc4c3)nc21`, the 50% inhibitory concentration (IC50) in [2] and in assay [3] was 1000 nM in each case.

With `Cn1c(=O)c(S(=O)(=O)c2ccc(F)cc2F)cc2cnc(NCc3ccc4[nH]ccc4c3)nc21`, the IC50 in assay [2] is 75000 nM; in [3] it was 100000 nM.

For the molecule `Cn1c(=O)c(S(=O)(=O)c2ccc(OC(=O)CCCCC3SCC4NC(=O)NC43)cc2)cc2cnc(Nc3ccc4[nH]ccc4c3)nc21` (stereo unspecified), the concentration for 50% growth inhibition (GI50) in assay [5] was 500 nM; in [6], 100 nM; in [7], 500 nM; in assay [8], 750 nM; in assay [9], 400 nM; in [10] it was 500 nM. For the same molecule, the 50% growth inhibitory concentration (GI50) in [11] worked out at 250 nM; in assay [12], 1000 nM; in assay [13], 400 nM; in [15], 2500 nM; in assay [16] it was 500 nM; in assay [17], 500 nM. Besides, in assay [18], the GI50 came out at 350 nM. In addition, the IC50 amounted to 600 nM in assay [2] and 150 nM in [3]. The inhibition result in assay [14] was “Active”.

Turning to `Cn1c(=O)c(C(=O)Nc2ccc(F)cc2)cc2cnc(Nc3ccc4[nH]ccc4c3)nc21`, the IC50 in [2] and in assay [3] was 5000 nM throughout.

Consider `Cn1c(=O)c(S(=O)(=O)c2ccc(N)cc2F)cc2cnc(Nc3ccc4[nH]ccc4c3)nc21`, for which the IC50 in [2] is 1500 nM; in assay [3] it was 8000 nM.

Consider `Cn1c(=O)c(S(=O)(=O)c2ccc(F)cc2F)cc2cnc(Nc3cnc4[nH]ccc4c3)nc21`, for which the IC50 in assay [2] and in [3] was 750 nM throughout.

On to `Cn1c(=O)c(S(=O)(=O)c2ccc([N+](=O)[O-])cc2F)cc2cnc(Nc3ccc4[nH]ccc4c3)nc21`, for which the figures for the IC50 in assay [2] and in assay [3] were 200 nM and 400 nM, respectively.

In the case of `Cn1c(=O)c(S(=O)(=O)c2ccc(Cl)cc2)cc2cnc(Nc3cnc4[nH]ccc4c3)nc21`, the IC50 in assay [2] and in assay [3] was 5000 nM throughout.

For `Cn1c(=O)c(S(=O)(=O)Nc2ccc(F)cc2F)cc2cnc(Nc3ccc4[nH]ccc4c3)nc21`, the IC50 in assay [2] and in assay [3] was 5000 nM each time.

Take `Cn1c(=O)c(S(=O)(=O)c2ccc(F)cc2F)cc2cnc(Nc3ccc4cc[nH]c4c3)nc21`: the IC50 in assay [2] and in assay [3] was 5000 nM each time.

On to `Cn1c(=O)c(S(=O)(=O)c2ccc(F)cc2F)cc2cnc(Nc3ccc4sccc4c3)nc21`, for which the IC50 in [2] and in [3] was 500 nM in each case.
